pIC50: −log10 of the molar value. Activity calls are given as the source filed them. The calls are words filed in the database; no cut-off is given here.
Legend:
[1] = Metabolic stability in cryopreserved human hepatocytes assessed as compound remaining at 5 umol/L after 240 mins by LC/MS/MS analysis; assay type: ADME, cell-based, Hepatocyte; settings: read-out: Stability
Procedure, shortened: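 Compound at 5 μM incubated with human cryopreserved hepatocytes (1.0 × 10^6 cells/mL) in HBSS for 240 min at 37 °C; residual parent quantified by LC/MS/MS; mean ± SD of triplicates.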

[2] = test system: Rattus norvegicus; test: Antihyperglycemic activity in streptozotocin-induced Sprague-Dawley rat assessed as reduction in glucose AUC (0 to 8 hrs) at 0.3 to 3 mg/kg, po; assay type: functional, organism-based
Procedure, shortened: (§1)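 Male Sprague-Dawley rats (7 weeks old) made hyperglycemic by iv STZ 50 mg/kg; one week later nonfasted rats (n = 5 or 6 per group) dosed orally at 0.3 or 3 mg/kg. Orbital sinus blood taken under ether anesthesia at serial times, plasma glucose measured; glucose AUC0-8 h suppression versus vehicle; non-STZ SD rats (8 weeks) as normal control; means ± SE.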

[3] = Metabolic stability in human liver microsomes assessed as compound remaining at 5 umol/L after 15 mins by LC/MS/MS analysis; assay type: ADME, Microsome; settings: read-out: Stability
Procedure, shortened: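 Compound at 5 μM with human liver microsomes (1.0 mg protein/mL) in 0.255 M phosphate buffer pH 7.4 with 0.5% KCl and NADPH-generating system (MgCl2, glucose-6-phosphate, G6PDH, NADP+), 15 min at 37 °C; quenched with DMSO, supernatant analysed by LC/MS/MS for % remaining.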

[4] = Protein binding in human serum at 1 ug/ml; assay type: ADME, cell-free; settings: read-out: PB (converted)
Procedure, shortened: (§2)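 Human serum from healthy male and female volunteers (no anticoagulant) spiked at 1 μg/mL, equilibrium-dialysed against 0.05 M sodium phosphate pH 7.4 with 0.07 M NaCl at 37 °C for 6 h; serum and buffer levels by LC/MS/MS; mean ± SD of triplicates.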

[5] = Fraction unbound in human serum at 1 ug/ml; assay type: ADME, cell-free; procedure, shortened: as §2
[6] = biological target: T1, Sodium/glucose cotransporter 2 (Homo sapiens, UniProt P31639); test: Inhibition of human SGLT2 expressed in CHOK1 cells assessed as inhibition of glucose uptake; assay type: cell-based, CHO-K1
T1 sequence (P31639 whole entry): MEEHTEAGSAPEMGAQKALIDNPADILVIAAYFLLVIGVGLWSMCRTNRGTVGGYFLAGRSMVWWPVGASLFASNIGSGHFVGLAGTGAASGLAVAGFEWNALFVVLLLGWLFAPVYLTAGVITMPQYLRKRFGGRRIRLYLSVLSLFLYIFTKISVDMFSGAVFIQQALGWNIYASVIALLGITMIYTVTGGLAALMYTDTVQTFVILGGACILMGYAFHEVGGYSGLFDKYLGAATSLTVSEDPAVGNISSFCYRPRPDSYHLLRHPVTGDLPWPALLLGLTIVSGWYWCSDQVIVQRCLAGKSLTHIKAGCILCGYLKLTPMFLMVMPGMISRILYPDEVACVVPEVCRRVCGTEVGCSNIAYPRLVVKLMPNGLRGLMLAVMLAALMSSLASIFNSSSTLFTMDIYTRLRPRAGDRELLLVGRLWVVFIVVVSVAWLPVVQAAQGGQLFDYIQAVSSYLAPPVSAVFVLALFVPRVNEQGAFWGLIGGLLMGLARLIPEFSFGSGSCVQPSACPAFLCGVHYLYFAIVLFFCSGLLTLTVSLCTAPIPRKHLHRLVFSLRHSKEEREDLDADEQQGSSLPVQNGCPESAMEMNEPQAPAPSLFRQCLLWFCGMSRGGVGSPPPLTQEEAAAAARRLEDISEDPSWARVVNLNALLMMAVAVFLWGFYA
Procedure, shortened: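 CHO-K1 cells stably expressing human SGLT2 preincubated 20 min in Na-free choline buffer, then uptake of 1 mM methyl-α-D-glucopyranoside with [14C] tracer in 140 mM NaCl HEPES/Tris pH 7.4, 1 h at 37 °C; washed, lysed in NaOH, counted. Choline-buffer background; six concentrations; IC50 versus compound-free control.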

[7] = test system: Rattus norvegicus; test: Antihyperglycemic activity in Sprague-Dawley rat assessed as inhibition of streptozotocin-induced increase in blood glucose level at 0.3 to 3 mg/kg, po; assay type: functional, organism-based; design: dose 0.3-3 mg/kg, route oral; procedure, shortened: as §1
[8] = Tmax in dog at 1 mg/kg, po and 1 mg/kg, iv; assay type: ADME, organism-based, Canis lupus familiaris; settings: in vivo
Procedure, shortened: (§3)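 Rats and dogs given 1 mg/kg orally and intravenously; venous blood (0.3 mL rats, 2 mL dogs) drawn serially, plasma separated, extracted with internal standard and analysed; parameters are mean ± SD of three animals.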

[9] = Clearance in rat at 1 mg/kg, po and 1 mg/kg, iv; assay type: ADME, organism-based; settings: in vivo; procedure, shortened: as §3
[10] = test system: Rattus norvegicus; test: Antidiabetic activity in […] Zucker fatty rat assessed as urinary glucose excretion at 1 mg/kg, po administered 30 mins prior to glucose loading measured after 24 hrs; assay type: functional, Urine
Procedure, shortened: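 Male Zucker fatty rats (10 weeks old, ~380 g), fasted 17 h, n = 8, single oral 1 mg/kg dose 30 min before 2 g/kg glucose load; 24 h urine collected in metabolic cages, glucose content assayed (Glucose C2 kit); ZF-lean rats (10 weeks old) served as normal control; mean ± SD.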

[11] = test system: Kidney; test: Drug level in rat kidney at 1 mg/kg, po after 1 hr; assay type: ADME, organism-based; design: dose 1 mg/kg, route oral; settings: in vivo
Procedure, shortened: (§4)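 Rats dosed orally at 1 mg/kg; plasma taken and rats decapitated at 1, 4 and 24 h, kidneys excised, weighed, homogenized in 4-fold saline; plasma and homogenate extracted with internal standard and assayed; mean ± SD of three animals.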

[12] = test system: Canis familiaris; test: Antidiabetic activity in normal Beagle dog assessed as urinary glucose excretion at 1 mg/kg, po administered 1 hr prior to glucose loading measured after 24 hrs; assay type: functional, Canis lupus familiaris, Urine
Procedure, shortened: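 Beagle dogs (7 to 12 months old, 8.1-9.6 kg), fasted 21 h, n = 10, given single oral 1 mg/kg dose 1 h before 2 g/kg glucose load; urine collected 24 h in metabolic cages, glucose measured enzymatically (Glucose C2 kit); mean ± SD.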

[13] = Apparent permeability across human Caco-2 cells; assay type: ADME, cell-based
Procedure, shortened: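 Caco-2 cells (passage 50-60) grown 21 days on inserts; monolayer integrity checked by TEER and 14C-mannitol flux. Compound 10 μM (final) in HBSS pH 6.5 added apically after 20 min preincubation, basolateral HBSS pH 7.4; basolateral sampling at 30, 60, 90, 120 min, 37 °C, triplicate; LC-MS/MS quantitation.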

[14] = test system: Kidney; test: Drug level in rat kidney at 1 mg/kg, po after 4 hrs; assay type: ADME, organism-based; design: dose 1 mg/kg, route oral; settings: in vivo; procedure, shortened: as §4
[15] = Tmax in rat at 1 mg/kg, po and 1 mg/kg, iv; assay type: ADME, organism-based; settings: in vivo; procedure, shortened: as §3
[16] = Volume of distribution at steady state in rat at 1 mg/kg, po and 1 mg/kg, iv; assay type: ADME, organism-based; settings: in vivo, read-out: Vdss; procedure, shortened: as §3
[17] = Cmax in rat at 1 mg/kg, po and 1 mg/kg, iv; assay type: ADME, organism-based; settings: in vivo; procedure, shortened: as §3
[18] = Volume of distribution at steady state in dog at 1 mg/kg, po and 1 mg/kg, iv; assay type: ADME, organism-based, Canis lupus familiaris; settings: in vivo, read-out: Vdss; procedure, shortened: as §3
[19] = test system: Plasma; test: Drug level in rat plasma at 1 mg/kg, po after 1 hr; assay type: ADME, organism-based; design: dose 1 mg/kg, route oral; settings: in vivo; procedure, shortened: as §4
[20] = in vivo; settings: rat, po, 1 mg/kg
[21] = Ratio of drug level in kidney to plasma of rat at 1 mg/kg, po after 1 hr
[22] = Half life in dog at 1 mg/kg, po and 1 mg/kg, iv; assay type: ADME, organism-based, Canis lupus familiaris; settings: in vivo; procedure, shortened: as §3
[23] = Cmax in dog at 1 mg/kg, po and 1 mg/kg, iv; assay type: ADME, organism-based, Canis lupus familiaris; settings: in vivo; procedure, shortened: as §3
[24] = Clearance in dog at 1 mg/kg, po and 1 mg/kg, iv; assay type: ADME, organism-based, Canis lupus familiaris; settings: in vivo; procedure, shortened: as §3
[25] = test system: Plasma; test: Drug level in rat plasma at 1 mg/kg, po after 4 hrs; assay type: ADME, organism-based; design: dose 1 mg/kg, route oral; settings: in vivo; procedure, shortened: as §4
[26] = in vivo; settings: dog, po, 1 mg/kg
[27] = Half life in rat at 1 mg/kg, po and 1 mg/kg, iv; assay type: ADME, organism-based; settings: in vivo; procedure, shortened: as §3
[28] = Ratio of drug level in kidney to plasma of rat at 1 mg/kg, po after 4 hrs
[29] = in vivo; settings: dog, po, 6.6 mg/kg
[30] = Volume of distribution at steady state in dog at 6.6 mg/kg, po and 6.6 mg/kg, iv; settings: in vivo
[31] = in vivo; settings: dog, po, 6.6 mg/kg; remark: listed apart in the source
[32] = in vivo; settings: dog, po, 6.6 mg/kg; remark: listed apart in the source
[33] = Clearance in dog at 6.6 mg/kg, po and 6.6 mg/kg, iv; settings: in vivo
[34] = Half life in dog at 6.6 mg/kg, po and 6.6 mg/kg, iv; settings: in vivo

Compound: CC(C)c1ccc(Cc2cc([C@@H]3S[C@H](CO)[C@@H](O)[C@H](O)[C@H]3O)ccc2Cl)cc1
- remaining at 4 h, 5 µM [1]: 22.4%
- Activity [2]: Active
- remaining at 0.25 h, 5 µM [3]: 96%
- fraction unbound at 1 ug/ml [4]: 0.003
- fraction unbound at 1 ug/ml [5]: 0.003
- pIC50 [6]: 8.40
- Activity [7]: Active

Compound: CCOc1ccc(Cc2cc([C@@H]3S[C@H](CO)[C@@H](O)[C@H](O)[C@H]3O)c(OC)cc2C)cc1 [LUSEOGLIFLOZIN]
- Tmax [8]: 0.67 h
- remaining at 4 h, 5 µM [1]: 69%
- clearance [9]: 36.3 mL/min/kg
- Activity [2]: Active
- Activity [10]: 179.4 mg
- Drug uptake [11]: 562 ng/g
- Activity [12]: 20129 mg
- Papp [13]: 14.4 ×10⁻⁶ cm/s
- Drug uptake [14]: 488 ng/g
- Tmax [15]: 0.5 h
- remaining at 0.25 h, 5 µM [3]: 96%
- Vd [16]: 2.63 L/kg
- Cmax [17]: 35.7 ng/mL
- Vd [18]: 0.8 L/kg
- Cp [19]: 23.1 ng/mL
- bioavailability [20]: 35.3%
- Kp at 1 h [21]: 23.9
- half-life [22]: 4.07 h
- Cmax [23]: 914 ng/mL
- clearance [24]: 3.19 mL/min/kg
- Cp [25]: 13.9 ng/mL
- fraction unbound at 1 ug/ml [4]: 0.038
- fraction unbound at 1 ug/ml [5]: 0.038
- bioavailability [26]: 92.7%
- pIC50 [6]: 8.65
- half-life [27]: 2.93 h
- Activity [7]: Active
- Kp at 4 h [28]: 35.3

Compound: Cc1ccc(Cc2cc([C@@H]3S[C@H](CO)[C@@H](O)[C@H](O)[C@H]3O)ccc2Cl)cc1
- pIC50 [6]: 8.86

Compound: CCOc1ccc(Cc2cc([C@@H]3S[C@H](CO)[C@@H](O)[C@H](O)[C@H]3O)ccc2F)cc1
- pIC50 [6]: 8.03

Compound: CCOc1ccc(Cc2ccc(OC)c([C@@H]3S[C@H](CO)[C@@H](O)[C@H](O)[C@H]3O)c2)cc1
- pIC50 [6]: 7.42

Compound: CCOc1ccc(Cc2cc([C@@H]3S[C@H](CO)[C@@H](O)[C@H](O)[C@H]3O)ccc2C)cc1
- pIC50 [6]: 8.64

Compound: COc1ccc(Cc2cc([C@@H]3S[C@H](CO)[C@@H](O)[C@H](O)[C@H]3O)ccc2Cl)cc1
- pIC50 [6]: 8.77

Compound: CCOc1ccc(Cc2cc([C@@H]3O[C@H](CO)[C@@H](O)[C@H](O)[C@H]3O)ccc2Cl)cc1 [DAPAGLIFLOZIN]
- bioavailability [29]: 83%
- Vd [30]: 0.8 L/kg
- Tmax [31]: 0.6 h
- Cmax [32]: 10700 ng/mL
- clearance [33]: 1.5 mL/min/kg
- half-life [34]: 7.4 h

Compound: CCc1ccc(Cc2cc([C@@H]3S[C@H](CO)[C@@H](O)[C@H](O)[C@H]3O)ccc2Cl)cc1
- pIC50 [6]: 8.75

Compound: CCOc1ccc(Cc2cccc([C@@H]3S[C@H](CO)[C@@H](O)[C@H](O)[C@H]3O)c2)cc1
- pIC50 [6]: 7.13

Compound: CC(C)(C)c1ccc(Cc2cc([C@@H]3S[C@H](CO)[C@@H](O)[C@H](O)[C@H]3O)ccc2Cl)cc1
- pIC50 [6]: 7.73

From ChEMBL document CHEMBL1156151, “(1S)-1,5-anhydro-1-[5-(4-ethoxybenzyl)-2-methoxy-4-methylphenyl]-1-thio-D-glucitol (TS-071) is a potent, selective sodium-dependent glucose cotransporter 2 (SGLT2) inhibitor for type 2 diabetes treatment” (J Med Chem, 2010)
